Nine compounds from ChEMBL document CHEMBL4765448, “Multiple biological active 4-aminopyrazoles containing trifluoromethyl and their 4-nitroso-precursors: Synthesis and evaluation” (Eur J Med Chem, 2020) can be followed below.

Structures are written as SMILES. Values after ≈ are worked out from the molar mass of the structure shown. Values joined by “and” are separate entries in the source; they are usually repeats but may differ in a detail not shown here. Equal values may be shown once. Active and inactive are the calls of the source. The rule behind the calls is not given here. A value given as a limit tells only on which side of the number the result lay.

Data set [1] in a line: Antioxidant activity assessed as trolox equivalent of ABTS radical scavenging activity measured after 1 hr by UV-vis spectrophotometric method. The class given is functional. The essentials: (§1)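 ABTS cation-radical decolorization was read spectrophotometrically as the fall in absorbance after 1 h. Trolox was the reference. TEAC was taken as the ratio of concentration-response slopes, test/Trolox, and IC50 was also derived. Data are mean ± SEM, n = 3.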

The nature of data set [2]: Antioxidant activity assessed as AAPH scavenging activity by measuring residual fluorescence at 10 uM measured at 1 min interval for 30 mins by ORAC fluorescein assay relative to control. The class given is functional. The essentials:
(§2)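 ORAC-FL assay with fluorescein as the probe and AAPH as the peroxyl radical generator. The loss of fluorescence over time was followed, and the result is given as % fluorescence restored at 10 and 50 µM. Each value is the mean of two independent experiments.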

Data set [3] in a line: Antioxidant activity assessed as AAPH scavenging activity by measuring residual fluorescence at 50 uM measured at 1 min interval for 30 mins by ORAC fluorescein assay relative to control. The class given is functional. The method in brief:
as §2

Data set [4] relates to Rattus norvegicus. The data set can be described thus: Antiinflammatory activity in rat model of carrageenan-induced paw edema assessed as inhibition of hind paw swelling at 15 mg/kg, ip measured after 5 hrs. In kind it is functional, organism-based.
The subject of another data set is Neisseria gonorrhoeae. The data set can be described thus: Antibacterial activity against Neisseria gonorrhoeae. In kind it is functional.
Another data set concerns Escherichia coli. The data set can be described thus: Antibacterial activity against Escherichia coli. The class given is functional.
Another data set concerns Klebsiella pneumoniae. The data set can be described thus: Antibacterial activity against Klebsiella pneumoniae. The class given is functional.
In the next data set the test system is Citrobacter braakii. The data set can be described thus: Antibacterial activity against Citrobacter braakii. In kind it is functional.
A further data set concerns Proteus vulgaris. The data set can be described thus: Antibacterial activity against Proteus vulgaris. In kind it is functional.
For a further data set, the system named is Serratia marcescens. The data set can be described thus: Antibacterial activity against Serratia marcescens. The class given is functional.
The test system of the next data set is Shigella flexneri. The data set can be described thus: Antibacterial activity against Shigella flexneri. In kind it is functional.
For another data set, the system named is Pseudomonas aeruginosa. The data set can be described thus: Antibacterial activity against Pseudomonas aeruginosa. In kind it is functional.
The test system of the next data set is Streptococcus pyogenes. The data set can be described thus: Antibacterial activity against Streptococcus pyogenes. In kind it is functional.
The next data set relates to Staphylococcus aureus. The data set can be described thus: Antibacterial activity against Staphylococcus aureus. In kind it is functional.
The subject of the next data set is HeLa. The data set can be described thus: Cytotoxicity against human HeLa cells. In kind it is functional, cell-based.
The test system of a further data set is NHDF. The data set can be described thus: Cytotoxicity against HDF cells. The class given is cell-based, Homo sapiens. The conditions noted are these: nhdf.
Data set [5] relates to Erythrocyte. The data set can be described thus: Antioxidant activity in human erythrocytes assessed as protection against AAPH-induced hemolysis at 50 uM preincubated for 20 mins followed by AAPH addition and measured after 2 hrs by spectrophotometric method relative to control. The class given is functional. The conditions noted are these: time 140 min, 2.333 h. The method in brief:
(§3)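 Erythrocyte hemolysis assay with AAPH as the free-radical initiator, testing 50 and 400 µM. Results are expressed as relative protection of membranes against oxidative damage, each the mean of two independent experiments.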

Data set [6] deals with Erythrocyte. The data set can be described thus: Antioxidant activity in human erythrocytes assessed as protection against AAPH-induced hemolysis at 400 uM preincubated for 20 mins followed by AAPH addition and measured after 2 hrs by spectrophotometric method relative to control. The class given is functional. The note with it: time 140 min, 2.333 h. The method in brief:
as §3

A short description of data set [7]: Antioxidant activity assessed as ABTS radical scavenging activity measured after 1 hr by UV-vis spectrophotometric method. The class given is functional. The essentials: as §1
Data set [8] relates to Rattus norvegicus. The data set can be described thus: Antiinflammatory activity in rat model of carrageenan-induced paw edema assessed as inhibition of hind paw swelling at 15 mg/kg, ip measured after 1 hr relative to control. In kind it is functional.
Data set [9] concerns Rattus norvegicus. The data set can be described thus: Antiinflammatory activity in rat model of carrageenan-induced paw edema assessed as inhibition of hind paw swelling at 15 mg/kg, ip measured after 3 hrs relative to control. The class given is functional.
The subject of data set [10] is Rattus norvegicus. The data set can be described thus: Analgesic activity in rat assessed as prolongation of latency period at 15 mg/kg, ip measured after 1 hr by hot-plate test relative to control. In kind it is functional. The essentials: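 Hot-plate test in rats. Compounds were given by intraperitoneal injection. Latency was read at 1 h and, for some compounds, also at 2 h after dosing. Results are expressed as % prolongation of the latent period versus vehicle-treated control. Significance was given as p-values.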

Data set [11] deals with Mycobacterium tuberculosis. The data set can be described thus: Antitubercular activity against Mycobacterium tuberculosis H37Rv. The class given is functional. The method in brief:
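Mycobacterium tuberculosis strain H37Rv; minimum inhibitory concentration (MIC) taken as the lowest level needed to inhibit bacterial growth; isoniazid and pyrazinamide served as reference drugs.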

The test system of the next data set is Trichophyton rubrum. The data set can be described thus: Antifungal activity against Trichophyton rubrum. In kind it is functional.
The next data set deals with Nannizzia gypsea. The data set can be described thus: Antifungal activity against Trichophyton gypseum. The class given is functional.
In a further data set the test system is Trichophyton tonsurans. The data set can be described thus: Antifungal activity against Trichophyton tonsurans. In kind it is functional.
The next data set has as its system Trichophyton violaceum. The data set can be described thus: Antifungal activity against Trichophyton violaceum. In kind it is functional.
Data set [12] relates to Trichophyton interdigitale. The data set can be described thus: Antifungal activity against Trichophyton mentagrophytes var. interdigitale. The class given is functional.
Another data set has as its system Epidermophyton floccosum. The data set can be described thus: Antifungal activity against Epidermophyton floccosum. In kind it is functional.
The test system of the next data set is Microsporum canis. The data set can be described thus: Antifungal activity against Microsporum canis. In kind it is functional.
The subject of the next data set is Candida albicans. The data set can be described thus: Antifungal activity against Candida albicans. The class given is functional.
Data set [13] can be described thus: Selectivity index, ratio of IC50 for HDF cells to IC50 for human HeLa cells. In kind it is toxicity. The conditions noted are these: HDF cells versus HeLa cells, read-out: Ratio IC50.
Where [14] appears, read: Homo sapiens, HeLa, read-out: IC50.

Consider `Nc1c(C(F)(F)F)n[nH]c1-c1cccs1`, for which the Activity is 1.22 equiv and 1.1 equiv in [1]; 52.5% and 52.6% in data set [2]; 14% and 21.8% in data set [3]. Further, the result in the data set with Rattus norvegicus [4] was Active.

On to `CS(=O)(=O)c1ccc(-n2nc(C(F)(F)F)c(N)c2-c2ccccc2)cc1.Cl`, for which the MIC in the data set with Neisseria gonorrhoeae is 250 mg/L; in the data set with Escherichia coli it was greater than 250 mg/L; in the data set with Klebsiella pneumoniae it was greater than 250 mg/L; in the data set on Citrobacter braakii, greater than 250 mg/L; against Proteus vulgaris, greater than 250 mg/L; in the data set on Serratia marcescens, greater than 250 mg/L. For the same compound, the MIC against Shigella flexneri, in the data set with Pseudomonas aeruginosa, with Streptococcus pyogenes and against Staphylococcus aureus was greater than 250 mg/L each time. In addition, in data set [1], the outcome was inactive. The half-inhibitory concentration (IC50) result in the data set with HeLa (hela) and in the data set with NHDF was “Not Active” each time. In addition, the outcome with Rattus norvegicus [4] was Active.

In the case of `O=c1c(O)c(-c2ccc(O)c(O)c2)oc2cc(O)cc(O)c12` [QUERCETIN], the Activity is 87.6% in data set [2] and 90% in data set [3]. In addition, the “fold change (FC)” value is 0.023 in the data set on Erythrocyte [5] and 0.045 in the data set on Erythrocyte [6].

Take `CN[C@@H]1[C@H](O)[C@H](NC)[C@H]2O[C@@]3(O)C(=O)C[C@@H](C)O[C@H]3O[C@@H]2[C@H]1O` [SPECTINOMYCIN]: the minimum inhibitory concentration (MIC) in the data set on Neisseria gonorrhoeae is 15.6 mg/L (≈ 46.9 µM); in the data set on Escherichia coli it was 15.6 mg/L (≈ 46.9 µM); in the data set on Klebsiella pneumoniae, 15.6 mg/L (≈ 46.9 µM); against Citrobacter braakii, 31.2 mg/L (≈ 93.9 µM); in the data set on Proteus vulgaris, 1.25 mg/L (≈ 3.76 µM); in the data set on Serratia marcescens, 15.6 mg/L (≈ 46.9 µM). The figures for the minimum inhibitory concentration (MIC) in the data set with Shigella flexneri, with Pseudomonas aeruginosa and in the data set with Staphylococcus aureus were 7.8 mg/L (≈ 23.5 µM), 2.5 mg/L (≈ 7.52 µM) and 31.2 mg/L (≈ 93.9 µM), respectively.

In the case of `Cc1ccc(-c2[nH]nc(C(F)(F)F)c2N)cc1`, in data set [1], the Activity came to 1.43 equiv. Further, the IC50 in [7] was 13.4 µM. The result with Rattus norvegicus [4] was Active.

`Cc1c(N(C)CS(=O)(=O)O)c(=O)n(-c2ccccc2)n1C` [METAMIZOLE]: the inhibition entry in the data set on Rattus norvegicus [8] and in the data set on Rattus norvegicus [9] was “inactive” throughout. The Activity in the data set on Rattus norvegicus [10] is 59.8%.

In the case of `Cl.Nc1c(C(F)(F)F)n[nH]c1-c1ccccc1`, the minimum inhibitory concentration (MIC) is 6.2 mg/L in [11]; 62.5 mg/L in the data set with Neisseria gonorrhoeae; greater than 250 mg/L in the data set with Escherichia coli; greater than 250 mg/L in the data set on Klebsiella pneumoniae; greater than 250 mg/L against Citrobacter braakii; greater than 250 mg/L against Proteus vulgaris. The minimal inhibitory concentration (MIC) in the data set with Serratia marcescens was greater than 250 mg/L; with Shigella flexneri it was greater than 250 mg/L; with Pseudomonas aeruginosa it was greater than 250 mg/L; against Streptococcus pyogenes it was greater than 250 mg/L; in the data set with Staphylococcus aureus, greater than 250 mg/L; against Trichophyton rubrum, greater than 200 mg/L. For the same compound, the MIC (in the data set with Nannizzia gypsea; against Trichophyton tonsurans; against Trichophyton violaceum; in data set [12]; against Epidermophyton floccosum; against Microsporum canis) was greater than 200 mg/L each time. The minimal inhibitory concentration (MIC) in the data set with Candida albicans is greater than 200 mg/L. In addition, the IC50 was 41.8 µM in data set [7], 1.86 µM with HeLa (setting [14]) and “Not Active” in the data set on NHDF. For the same compound, the entries for the “fold change (FC)” value with Erythrocyte [5] and in the data set on Erythrocyte [6] were 1.03 and 0.01, respectively. Further, the selectivity ratio in data set [13] is greater than 53.8. In the data set on Rattus norvegicus [8], the inhibition in vivo at 15 mg/kg is 44.8%. Moreover, the Activity with Rattus norvegicus [10] is given as 91.8%.

Regarding `Cl.Cn1nc(C(F)(F)F)c(N)c1-c1cccs1`, the MIC in data set [11] was 12.5 mg/L; in the data set with Neisseria gonorrhoeae it was greater than 250 mg/L; in the data set on Escherichia coli, greater than 250 mg/L; in the data set with Klebsiella pneumoniae, greater than 250 mg/L; in the data set with Citrobacter braakii, greater than 250 mg/L; with Proteus vulgaris it was greater than 250 mg/L. In addition, the minimal inhibitory concentration (MIC) against Serratia marcescens is greater than 250 mg/L; against Shigella flexneri it was greater than 250 mg/L; with Pseudomonas aeruginosa, greater than 250 mg/L; against Streptococcus pyogenes, greater than 250 mg/L; against Staphylococcus aureus, greater than 250 mg/L; in the data set with Trichophyton rubrum, greater than 200 mg/L. The MIC against Nannizzia gypsea was greater than 200 mg/L; against Trichophyton tonsurans it was greater than 200 mg/L; against Trichophyton violaceum, greater than 200 mg/L; in [12], 200 mg/L; against Epidermophyton floccosum, greater than 200 mg/L; against Microsporum canis, greater than 200 mg/L. In addition, the MIC against Candida albicans was greater than 200 mg/L. Also, the Activity in data set [1] is 0.1 equiv; in the data set with HeLa, “Dose-dependent effect”. The IC50 in the data set on HeLa (setting [14]) is 48.7 µM; in the data set on NHDF, “Not Active”. The selectivity ratio in data set [13] is greater than 2.05. Besides, in the data set on Rattus norvegicus [4], the outcome was Active.

On to `O=C1O[C@H]([C@@H](O)CO)C(O)=C1O` [ASCORBIC ACID], for which the IC50 in data set [7] is 21.6 µM.
